Rows were chosen to be rich in hits. Some 4% of all compounds tested hit in one or more screens of this group.
Statin myotox sup: suppression of simvastatin myotoxicity | 0.78% of 330,000 active | C2C12 myotubes + simvastatin, ATP luminescence, 48 h; scaled: DMSO 0, geranylgeraniol control 100 | rescue of ATP level, % at 7.49 µM;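 active means mean ATP rescue above about 67%, or every replicate alone reaching that limit, limit read from the data, passing the limit was not always enough; inconclusive means no clear call, values can overlap the other calls; inactive means mean under the limit and some replicate under it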;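 further: myotubes were challenged with 10 µM simvastatin during compound exposure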
E-selectin induc: E-selectin induction on HUVECs; P16581; HUVEC E-selectin immunofluorescence imaging; normalized: neutral wells 0, TNF-alpha wells 100; activation, % at 7.58 µM; 0.37% of 260,000 active; AID 686992;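 active means mean E-selectin-positive cell signal at least 10% of the positive control, reached in at least 60% of replicates, without over 20% cell loss; inconclusive means no rule given, readout overlaps actives, possibly toxicity-flagged; inactive means the rest, including those meeting only one limit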
Target sequence (P16581 whole entry, looked up): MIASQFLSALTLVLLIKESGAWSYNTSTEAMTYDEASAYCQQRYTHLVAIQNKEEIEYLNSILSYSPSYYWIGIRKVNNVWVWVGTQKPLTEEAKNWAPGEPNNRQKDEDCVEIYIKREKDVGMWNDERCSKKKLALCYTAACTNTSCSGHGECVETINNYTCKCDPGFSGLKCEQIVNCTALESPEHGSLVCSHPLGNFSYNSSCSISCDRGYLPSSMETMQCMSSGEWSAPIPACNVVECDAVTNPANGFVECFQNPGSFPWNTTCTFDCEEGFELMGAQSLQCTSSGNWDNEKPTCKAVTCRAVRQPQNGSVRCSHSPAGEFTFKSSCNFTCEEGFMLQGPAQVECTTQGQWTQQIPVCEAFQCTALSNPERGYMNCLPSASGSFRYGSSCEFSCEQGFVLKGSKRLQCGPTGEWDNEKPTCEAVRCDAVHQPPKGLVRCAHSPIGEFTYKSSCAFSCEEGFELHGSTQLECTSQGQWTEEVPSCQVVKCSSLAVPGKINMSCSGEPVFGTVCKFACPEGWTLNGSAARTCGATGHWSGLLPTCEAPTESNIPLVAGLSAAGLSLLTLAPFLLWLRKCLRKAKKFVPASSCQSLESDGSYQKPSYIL
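material = human umbilical vein endothelial cells (HUVEC), E-selectin induction | quantity = 3,000 cells/well | medium = EGM-2 growth medium on 0.1% gelatin-coated wells | technique = immunofluorescence imaging | read-out basis = % PE-positive cells | control set = TNF-alpha positive control, DMSO neutral control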
FN deposit inh: fibronectin deposition inhibition | AH1F fibroblasts, Alexa488-fibronectin deposition fluorescence, overnight | inhibition, % at 12.6 µM | 0.086% of 350,000 active | AID 743247;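 active means mean inhibition across replicates of 30% or more, regardless of how many single replicates reach that level; inconclusive means mean under 30% yet at least half of replicates reach 30%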;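 further: positive control wells lacked labelled fibronectin entirely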
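Measured by – fluorescence 485/525 nm · System – AH1F fibroblast monolayer, labelled fibronectin deposition · Amount – 10000 cells per well · Buffer or medium – serum-reduced DMEM (2% serum) · Doses – single dose, pinned · Also added – fluorescent fibronectin at 24 nM final · Schedule – 1 h cell attachment, overnight exposure to compound and label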
FGF22 binding: FGF22 (human) thermal shift binding; AID 651658; recombinant FGF22 thermal shift, SYPRO orange fluorescence; percent of sucrose octasulfate shift, DMSO zero; Q9HCT0; activity (Tm shift, normalised), % at 9.99 µM; 1.5% of 340,000 active;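 active means mean Tm shift, scaled 0 neutral to 100 positive control, at about 1.3% or above, every replicate too, limit read from the data; inconclusive means no clear call, values can overlap the other calls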
SIRT5 inh: inhibitors of human sirtuin-5 desuccinylase; Q9NXA8; 1.1% of 330,000 active; Purified SirT5, succinyl-peptide AMC, trypsin-coupled fluorescence; inhibition, % at 15 µM; in the data active means inhibition above about 15%; inconclusive means no clear call, values can overlap the other calls
Ecoli rRNA inh: inhibitors of bacterial rRNA selective over humanized ribosomes. 1.6% of 350,000 active. GFP signal change (wild-type ribosome), % (test concentration not listed). E. coli WT GFP vs humanized-ribosome RFP mutants, fluorescence, 24 h; stronger effect = lower value; DMSO median 0, no signal -100;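 active means significant combined selectivity score with lowered wild-type GFP, culture density cut under 30%, mutant RFP and density less affected; inactive means any of these conditions unmet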
An asterisk follows results filed as active; ? = inconclusive; / = not tested or not shown.

SMILES	Statin myotox sup	E-selectin induc	FN deposit inh	FGF22 binding	SIRT5 inh	Ecoli rRNA inh
Clc1cccc(Cc2c(-c3cccc(Br)c3)nc3ccc(Br)cn23)c1	-6	0	1	0	-11	-6
C[C@H](NC(=O)C[C@@H]1CC[C@H]2[C@@H](COC[C@@H](O)CN2C(=O)Nc2cccc(F)c2)O1)c1ccccc1	-15	0	-6	0	19*	-12
CC(C)NC(=O)N(C)C[C@H]1Oc2ccc(NC(=O)CCN3CCOCC3)cc2C(=O)N([C@H](C)CO)C[C@@H]1C	0	43*	39*	0	-11	4
COc1ccc(CN(C)C[C@H]2Oc3ccc(NC(=O)Nc4ccccc4)cc3CC(=O)N([C@H](C)CO)C[C@H]2C)cc1	22	0	/	0	3	0
COc1ccc(-n2c(-c3ccc(C(C)(C)C)cc3)n[nH]c2=S)c(OC)c1	5	/	-2	0	-2	-59
CCCCNc1ccc(C(F)(F)F)cc1S(=O)(=O)NCCc1ccc(F)cc1	-10	0	-1	21*	/	-2
COc1cc(CC(NC(C)=O)C(=O)NC2CCN(C(=O)c3cc(OC)c(OC)c(OC)c3)CC2)cc(OC)c1 (centres undefined)	3	/	10	43*	-7	17
C[C@@H]1CN([C@H](C)CO)S(=O)(=O)c2ccc(C3=CCCCC3)cc2O[C@H]1CN(C)C	1	0	/	/	/	-1
CN(C)CCOC(=O)CC12CC3CC(C1)CC(CC(=O)OCCN(C)C)(C3)C2	/	1	-6	0	-4	18
O=C(COc1ccc(Cc2ccccc2)cc1)c1ccc(F)cc1	6	2	3	0	16*	-5
CS(=O)(=O)N1[C@H](C#N)[C@@H](c2ccc(-c3ccccc3F)cc2)[C@@H]1CO	7	1	10	0	2	-5
CS(=O)(=O)c1nc(S(=O)(=O)c2ccc(Cl)cc2)c(NCCCN2CCOCC2)s1	-5	/	1	0	3	8
Cc1ccc(S(=O)(=O)N2CCN(C(=O)c3ccccn3)CC2)cc1	4	/	-6	43*	-3	12
CCCn1c(SCC(=O)N2CCCCC2)nnc1-c1ccccn1	/	/	1	44*	-10	13
CCOCCc1nnc(NC(=O)C(CC)c2ccccc2)s1 (centres undefined)	116*	/	-7	/	/	/
C[C@@H]1CN([C@@H](C)CO)C(=O)c2cc(NS(=O)(=O)c3ccccc3)ccc2O[C@H]1CN(C)Cc1ccc(-c2ccccc2)cc1	-19	1	/	0	12	0
C[C@@H]1CN([C@H](C)CO)C(=O)c2cccc(NS(C)(=O)=O)c2O[C@H]1CN(C)CC1CC1	-17	1	-5	0	3	3
C[C@@H]1CCCCO[C@@H](CN(C)C(=O)CCC(F)(F)F)[C@@H](C)CN([C@H](C)CO)C(=O)c2cc(NC(=O)CCCN(C)C)ccc2O1	/	0	0	0	/	4
COc1cc(/C=C(\C#N)C(=O)N2CCOCC2)cc(Br)c1O	/	/	-8	1	1	-3
Cc1noc(C)c1NC(=O)Nc1ccc2c(c1)C(=O)N([C@@H](C)CO)C[C@H](C)[C@@H](CN(C)Cc1ccccc1)O2	-15	0	/	-1	-43	3
CC(NC(=O)C1CC=CCC1C(=O)O)C1CC2CCC1C2 (centres undefined)	98*	2	11	/	/	/
O=C(C[C@@H]1CC[C@H](NC(=O)Nc2cccc(F)c2)[C@@H](CO)O1)NCC1CCCCC1	0	0	0	0	1	-5
C[C@@H]1CN([C@@H](C)CO)C(=O)c2cc(NC(=O)Nc3ccc(C(F)(F)F)cc3)ccc2O[C@@H](C)CCCCO[C@H]1CN(C)C(=O)Nc1cccc2ccccc12	6	0	/	0	5	6
Cn1c(CN2CCN(C(=O)c3ccccc3)CC2)nc2cc([N+](=O)[O-])ccc21	/	/	/	0	-4	7
COc1ccc(NC(=O)N(C)C[C@@H]2Oc3cc(C#CCC(C)C)ccc3S(=O)(=O)N([C@@H](C)CO)C[C@@H]2C)cc1	18	3	/	0	29*	-2
SMILES	Statin myotox sup	E-selectin induc	FN deposit inh	FGF22 binding	SIRT5 inh	Ecoli rRNA inh
Cc1cccc2c(-c3ccccc3)cc(=O)[nH]c12	84*	/	-4	/	/	/
Cn1cnnc1Sc1cc(N2CCN(S(=O)(=O)c3ccccc3)CC2)ccc1[N+](=O)[O-]	2	/	-6	45*	-2	6
COc1ccc(S(=O)(=O)N2CCOC2CNC(=O)C(=O)NCc2ccco2)cc1C (centres undefined)	11	1	4	0	-3	-3
COc1ccc(NS(=O)(=O)c2ccc(-c3ccccn3)s2)cc1	/	2	2	0	0	/
COC(=O)c1ccc(/C=N/NC(=O)CNc2cccc(C)c2)cc1	/	/	2	0	24*	-3
COc1cccc(NC(=O)CSc2nc(C)cs2)c1	109*	/	/	/	/	/
C=CCNC(=O)CC1C(=O)NCCN1Cc1ccc(-c2ccccc2)cc1 (centres undefined)	/	1	-1	43*	4	-2
CS(=O)(=O)N(CC(=O)NCCSc1ccccn1)c1ccc(F)cc1	/	/	6	43*	1	10
COc1ccc2[nH]c3c(NCCC4=CCCCC4)ncnc3c2c1	/	-2	11	0	-8	-54*
C[C@@H]1CN([C@H](C)CO)C(=O)c2cccc(NC(=O)CCCCCC(=O)Nc3ccccc3N)c2O[C@@H]1CN(C)C(=O)NC1CCCCC1	/	0	-17	0	-1	0
O=c1[nH][nH]c(-c2ccccc2)c1C=Nc1ccccc1	13	/	6	/	/	/
C[C@@H]1CN([C@H](C)CO)C(=O)Cc2cc(NC(=O)Nc3ccc(F)cc3)ccc2O[C@@H]1CN(C)S(=O)(=O)c1ccc(Cl)cc1	24	35*	/	0	4	1
C[C@H](O)C#Cc1cnc2c(c1)C(=O)N([C@@H](C)CO)C[C@@H](C)[C@@H](CN(C)Cc1cccc(C(=O)O)c1)O2	-4	0	/	0	0	2

Source: PubChem (Broad Institute)
